In ChEMBL document CHEMBL4257484, “Membrane-active antimicrobial poly(amino-modified alkyl) β-cyclodextrins synthesized via click reactions” (Medchemcomm, 2018):
In brackets after ≈: the same amount, converted by molar mass.

Columns and labels:
Streptococcus agalactiae = experiment: Antibacterial activity against drug-resistant Streptococcus agalactiae B1 after 18 to 20 hrs by agar dilution method; type: functional
Summary of the method: (§1)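 Agar dilution per CLSI. Overnight broth cultures were diluted 100-fold, and one loopful (about 10^5 to 10^4 CFU) was spotted onto agar plates containing the CD. Growth was scored after 18–20 h at 37 °C. MIC values are in µM.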

[1] = Hemolytic activity in rabbit RBC at 2 uM after 20 mins relative to control; type: ADME, cell-based, Oryctolagus cuniculus, Erythrocyte; conditions: rabbit red blood cells (erythrocytes), read-out: Activity
Summary of the method: (§2)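 Rabbit erythrocytes suspended in 150 mM NaCl/10 mM Hepes-NaOH, pH 7.4, at 0.5% hematocrit (final) and incubated with compound at 37 °C. The table footnote gives 20 min; the methods section gives 30 min. Hemolysis was read as absorbance at 540 nm, with 50 µM lysolecithin defining 100% hemolysis.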

Pseudomonas aeruginosa = experiment: Antibacterial activity against drug-sensitive Pseudomonas aeruginosa PAO1 after 20 hrs by liquid microdilution method; type: functional; conditions: PAO1, 20 h
Summary of the method: (§3)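 Two-fold serial dilutions of compound in Mueller–Hinton broth, inoculated with 1 × 10^4 cells and cultured at 37 °C for 20 h in microtiter wells.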

[2] = Hemolytic activity in rabbit RBC at 10 uM after 20 mins relative to control; type: ADME, cell-based, Oryctolagus cuniculus, Erythrocyte; conditions: rabbit red blood cells (erythrocytes), read-out: Activity; summary of the method: as §2
Escherichia coli = experiment: Antibacterial activity against drug-sensitive Escherichia coli K-12 W3110 after 20 hrs by liquid microdilution method; type: functional; conditions: K-12 substr. W3110, 20 h; summary of the method: as §3
Salmonella typhimurium = experiment: Antibacterial activity against drug-sensitive Salmonella typhimurium LT2 after 20 hrs by liquid microdilution method; type: functional, Salmonella enterica subsp. enterica serovar Typhimurium; conditions: Salmonella enterica, LT2, 20 h; summary of the method: as §3
[3] = Hemolytic activity in rabbit RBC at 20 uM after 20 mins relative to control; type: ADME, cell-based, Oryctolagus cuniculus, Erythrocyte; conditions: rabbit red blood cells (erythrocytes), read-out: Activity; summary of the method: as §2
[4] = Hemolytic activity in rabbit RBC at 5 uM after 20 mins relative to control; type: ADME, cell-based, Oryctolagus cuniculus, Erythrocyte; conditions: rabbit red blood cells (erythrocytes), read-out: Activity; summary of the method: as §2
[5] = Hemolytic activity in rabbit RBC at 1 uM after 20 mins relative to control; type: ADME, cell-based, Oryctolagus cuniculus, Erythrocyte; conditions: rabbit red blood cells (erythrocytes), read-out: Activity; summary of the method: as §2
[6] = Lipophilicity, log P of the compound; type: physicochemical; conditions: octanol/water
[7] = Hemolytic activity in rabbit RBC at 50 uM after 20 mins relative to control; type: ADME, cell-based, Oryctolagus cuniculus, Erythrocyte; conditions: rabbit red blood cells (erythrocytes), read-out: Activity; summary of the method: as §2
Staphylococcus aureus [8] = experiment: Induction of membrane disruption in methicillin-sensitive Staphylococcus aureus FDA 209P assessed as increase in K+ efflux after 30 mins; type: functional; conditions: 0.5 h, read-out: ED50 (the source's name)
Summary of the method: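 S. aureus washed twice and suspended at 2 × 10^9 cells per cm3 in 100 mM choline chloride/50 mM Mops-Tris, pH 7.2, then exposed to compound at 37 °C for 30 min. Released K+ was measured in the centrifuged supernatant with a K+-selective electrode. Melittin (10 µM) defined 100% efflux, and ED50 is the concentration giving 50% efflux.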

Enterococcus faecalis [9] = experiment: Antibacterial activity against drug-resistant Enterococcus faecalis MS29030 after 18 to 20 hrs by agar dilution method; type: functional; summary of the method: as §1
Staphylococcus aureus [10] = experiment: Antibacterial activity against methicillin-resistant Staphylococcus aureus MS29202 after 18 to 20 hrs by agar dilution method; type: functional; summary of the method: as §1
Bacillus subtilis = experiment: Antibacterial activity against drug-sensitive Bacillus subtilis 168 after 20 hrs by liquid microdilution method; type: functional; conditions: subsp. subtilis str. 168, 20 h; summary of the method: as §3
Staphylococcus aureus [11] = experiment: Antibacterial activity against methicillin-sensitive Staphylococcus aureus FDA 209P after 20 hrs by liquid microdilution method; type: functional; summary of the method: as §3
Enterococcus faecalis [12] = experiment: Antibacterial activity against vancomycin-resistant Enterococcus faecalis MS29016 after 18 to 20 hrs by agar dilution method; type: functional; summary of the method: as §1
Staphylococcus aureus [13] = experiment: Antibacterial activity against Staphylococcus aureus FDA 209P assessed as decrease in cell viability after 30 mins by colony counting method; type: functional; conditions: 0.5 h
Summary of the method: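 S. aureus washed twice and suspended at 2 × 10^9 cells per cm3 in 100 mM choline chloride/50 mM Mops-Tris, pH 7.2. Exposed to CD at 37 °C for 30 min. An aliquot was diluted in physiological saline, plated on polypeptone/yeast extract/NaCl agar and incubated overnight at 37 °C. Viability was taken from colony counts; LC50 is the concentration giving 50% viability.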

Enterococcus faecium = experiment: Antibacterial activity against drug-resistant Enterococcus faecium MS29120 after 18 to 20 hrs by agar dilution method; type: functional; summary of the method: as §1

## CCCCCNCc1cn(C[C@H]2O[C@@H]3O[C@H]4[C@H](O)[C@@H](O)[C@@H](O[C@H]5[C@H](O)[C@@H](O)[C@@H](O[C@H]6[C@H](O)[C@@H](O)[C@@H](O[C@H]7[C@H](O)[C@@H](O)[C@@H](O[C@H]8[C@H](O)[C@@H](O)[C@@H](O[C@H]9[C@H](O)[C@@H](O)[C@@H](O[C@H]2[C@H](O)[C@H]3O)O[C@@H]9Cn2cc(CNCCCCC)nn2)O[C@@H]8Cn2cc(CNCCCCC)nn2)O[C@@H]7Cn2cc(CNCCCCC)nn2)O[C@@H]6Cn2cc(CNCCCCC)nn2)O[C@@H]5Cn2cc(CNCCCCC)nn2)O[C@@H]4Cn2cc(CNCCCCC)nn2)nn1
Streptococcus agalactiae
  MIC: 3 µM (≈ 6.56 µg/mL)
[1]
  hemolysis at 20 min, 2 µM: 0%
Pseudomonas aeruginosa
  MIC: > 43 µM
[2]
  hemolysis at 20 min, 10 µM: 0%
Escherichia coli
  MIC: 43 µM (≈ 94 µg/mL)
Salmonella typhimurium
  MIC: > 43 µM
[3]
  hemolysis at 20 min, 20 µM: 0%
[4]
  hemolysis at 20 min, 5 µM: 1%
[5]
  hemolysis at 20 min, 1 µM: 0%
[6]
  logP: -0.48
[7]
  hemolysis at 20 min, 50 µM: 1%
Staphylococcus aureus [8]
  EC50: 20 µM
Enterococcus faecalis [9]
  MIC: > 43 µM
Staphylococcus aureus [10]
  MIC: 21 µM (≈ 45.9 µg/mL)
Bacillus subtilis
  MIC: 1 µM (≈ 2.19 µg/mL)
Staphylococcus aureus [11]
  MIC: 3 to 5 µM (≈ 6.56 to 10.9 µg/mL)
Enterococcus faecalis [12]
  MIC: > 43 µM
Staphylococcus aureus [13]
  LC50: 20 µM
Enterococcus faecium
  MIC: 21 µM (≈ 45.9 µg/mL)

## CCCCCCNCc1cn(C[C@H]2O[C@@H]3O[C@H]4[C@H](O)[C@@H](O)[C@@H](O[C@H]5[C@H](O)[C@@H](O)[C@@H](O[C@H]6[C@H](O)[C@@H](O)[C@@H](O[C@H]7[C@H](O)[C@@H](O)[C@@H](O[C@H]8[C@H](O)[C@@H](O)[C@@H](O[C@H]9[C@H](O)[C@@H](O)[C@@H](O[C@H]2[C@H](O)[C@H]3O)O[C@@H]9Cn2cc(CNCCCCCC)nn2)O[C@@H]8Cn2cc(CNCCCCCC)nn2)O[C@@H]7Cn2cc(CNCCCCCC)nn2)O[C@@H]6Cn2cc(CNCCCCCC)nn2)O[C@@H]5Cn2cc(CNCCCCCC)nn2)O[C@@H]4Cn2cc(CNCCCCCC)nn2)nn1
Streptococcus agalactiae
  MIC: 10 µM (≈ 22.8 µg/mL)
[1]
  hemolysis at 20 min, 2 µM: 4%
Pseudomonas aeruginosa
  MIC: 10 µM (≈ 22.8 µg/mL)
[2]
  hemolysis at 20 min, 10 µM: 25%
Escherichia coli
  MIC: 5 µM (≈ 11.4 µg/mL)
Salmonella typhimurium
  MIC: 10 µM (≈ 22.8 µg/mL)
[3]
  hemolysis at 20 min, 20 µM: 64%
[4]
  hemolysis at 20 min, 5 µM: 7%
[5]
  hemolysis at 20 min, 1 µM: 0%
[6]
  logP: -0.06
[7]
  hemolysis at 20 min, 50 µM: 110%
Staphylococcus aureus [8]
  EC50: 15 µM
Enterococcus faecalis [9]
  MIC: > 42 µM
Staphylococcus aureus [10]
  MIC: 21 µM (≈ 48 µg/mL)
Bacillus subtilis
  MIC: 3 µM (≈ 6.85 µg/mL)
Staphylococcus aureus [11]
  MIC: 3 to 10 µM (≈ 6.85 to 22.8 µg/mL)
Enterococcus faecalis [12]
  MIC: 42 µM (≈ 96 µg/mL)
Staphylococcus aureus [13]
  LC50: 15 µM
Enterococcus faecium
  MIC: 10 µM (≈ 22.8 µg/mL)

## CCCCNCc1cn(C[C@H]2O[C@@H]3O[C@H]4[C@H](O)[C@@H](O)[C@@H](O[C@H]5[C@H](O)[C@@H](O)[C@@H](O[C@H]6[C@H](O)[C@@H](O)[C@@H](O[C@H]7[C@H](O)[C@@H](O)[C@@H](O[C@H]8[C@H](O)[C@@H](O)[C@@H](O[C@H]9[C@H](O)[C@@H](O)[C@@H](O[C@H]2[C@H](O)[C@H]3O)O[C@@H]9Cn2cc(CNCCCC)nn2)O[C@@H]8Cn2cc(CNCCCC)nn2)O[C@@H]7Cn2cc(CNCCCC)nn2)O[C@@H]6Cn2cc(CNCCCC)nn2)O[C@@H]5Cn2cc(CNCCCC)nn2)O[C@@H]4Cn2cc(CNCCCC)nn2)nn1
Streptococcus agalactiae
  MIC: > 44 µM
[1]
  hemolysis at 20 min, 2 µM: 0%
Pseudomonas aeruginosa
  MIC: > 44 µM
[2]
  hemolysis at 20 min, 10 µM: 0%
Escherichia coli
  MIC: > 44 µM
Salmonella typhimurium
  MIC: > 44 µM
[3]
  hemolysis at 20 min, 20 µM: 0%
[4]
  hemolysis at 20 min, 5 µM: 0%
[5]
  hemolysis at 20 min, 1 µM: 0%
[6]
  logP: -0.9
[7]
  hemolysis at 20 min, 50 µM: 0%
Staphylococcus aureus [8]
  EC50: > 50 µM
Enterococcus faecalis [9]
  MIC: > 44 µM
Staphylococcus aureus [10]
  MIC: > 44 µM
Bacillus subtilis
  MIC: 11 µM (≈ 23 µg/mL)
Staphylococcus aureus [11]
  MIC: 11 to 22 µM (≈ 23 to 45.9 µg/mL)
Enterococcus faecalis [12]
  MIC: > 44 µM
Staphylococcus aureus [13]
  LC50: > 50 µM
Enterococcus faecium
  MIC: > 44 µM
